Series [1] can be described thus: folding enthalpy; higher = less favourable; fluorescence melt of hairpins on a sequencing array, two-state fit. The conditions noted are these: sodium 0.088 M. In outline: (§1)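 Melting temperature and folding enthalpy were obtained by bootstrapped two-state fitting. Fits used Cy3 fluorescence of library hairpins with annealed Cy3 and quencher oligos on a sequenced MiSeq flow cell, imaged in 50 mM Na-HEPES pH 8.0, 25 mM NaCl in 2.5 °C steps up to 60 °C and normalised to pre-quench Cy3 and control constructs. Four replicates were combined by inverse-variance weighting, and fitted temperatures were raised by 9.35 °C to match UV melts.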

Series [2] can be described thus: melting temperature; fluorescence melt of hairpins on a sequencing array, two-state fit, raised by 9.35 °C to match UV melts. The conditions noted are these: sodium 0.088 M. In outline: as §1

With GACCGCGAAAGCGGCGTC ((((((....)))..))), the folding enthalpy in series [1] is -9.59 kcal/mol. Moreover, in series [2], the Tm worked out at 51.3 °C.
The matching figures for ACCGTGAAAACGGT (((((....))))): -17 kcal/mol and 55.4 °C.
For the sequence GGCTGACCGAAAGGTGCC (((..(((....)))))), in series [1], the folding enthalpy was -24.7 kcal/mol. Also, in series [2], the Tm came to 52.4 °C.
For the sequence GTGGATTCGAAAGAACAC (((..(((....)))))), in series [1], the folding enthalpy was -17.4 kcal/mol. Moreover, the Tm in series [2] is 32 °C.
GCTTCTGGAAACAGAGGC ((.((((....)))).)): the folding enthalpy in series [1] is -33 kcal/mol. Also, the Tm in series [2] came out at 48.3 °C.
Consider GGAGGAGGAAACTCCTCC (((((((....))))))), for which, in series [1], the folding enthalpy is -40.3 kcal/mol. Also, the Tm in series [2] came to 65.9 °C.
The matching figures for GTAAGTCCGAAAGGATAC (((..(((....)))))): -10.1 kcal/mol and 25.9 °C.
The matching figures for GGTCCCGAAAGGGATACC ((((((....)))..))): -12.9 kcal/mol and 41.4 °C.
As to GATCTAGACCTAGATC ((((((....)))))), the folding enthalpy in series [1] was -32.8 kcal/mol. Further, in series [2], the Tm is 47.2 °C.
For GTCCGCCGAAAGGCAGAC (((.(((....))).))) the same measures were -21.7 kcal/mol and 54.2 °C.
For GTCTGTGGAAACACAGGC (.(((((....))))).), the folding enthalpy in series [1] is -32.4 kcal/mol. The Tm in series [2] was 53.7 °C.
With GCCAATGAAAATTGGC ((((((....)))))), in series [1], the folding enthalpy is -30.7 kcal/mol. The Tm in series [2] turned out to be 59.9 °C.
As for GTCTAACGAAAGTTGGAC (((.(((....))).))), the folding enthalpy in series [1] was -19.8 kcal/mol. The Tm in series [2] worked out at 52 °C.
Take GGTGACGAAAGTCAACC ((((((....))).))): the folding enthalpy in series [1] was -19.6 kcal/mol. In addition, in series [2], the Tm stood at 56.1 °C.
GATCCTGACAGGATC ((((((...)))))): the folding enthalpy in series [1] was -38.9 kcal/mol. Besides, in series [2], the Tm amounted to 55.7 °C.
The matching figures for GCGATCAATCGC ((((....)))): -24.9 kcal/mol and 51.1 °C.
The matching figures for CGCGGAAGAGTCCGCG ((((((....)))))): -36 kcal/mol and 62.6 °C.
For GACTCGGAAACGAGTC ((((((....)))))) the same measures were -32.8 kcal/mol and 66.4 °C.
For AACTCGAAAGAGTT (((((....))))), the folding enthalpy in series [1] was -17.7 kcal/mol. In addition, the Tm in series [2] came out at 50.7 °C.
For GTAAGGCGAAAGCCGTAC (((.(((....))).))) the same measures were -14.2 kcal/mol and 53 °C.
For GGCCTCGAAAGAGCGCC ((((((....))).))), in series [1], the folding enthalpy is -21.8 kcal/mol. Besides, the Tm in series [2] was 56.7 °C.
As for GATCGGCATCCCGATC ((((((....)))))), the folding enthalpy in series [1] was -40.9 kcal/mol. In series [2], the Tm turned out to be 54.1 °C.
GATCAGGTACCTGATC ((((((....)))))): in series [1], the folding enthalpy is -40.6 kcal/mol. Also, in series [2], the Tm was 58.8 °C.
Regarding GCGAAGAATCGC ((((....)))), the folding enthalpy in series [1] was -11.4 kcal/mol. For the same sequence, in series [2], the Tm was found to be 50.2 °C.
The matching figures for GAAAGCACGAAAGTGTTC (((..(((....)))))): -9.28 kcal/mol and 24 °C.
As to GATCAGGGGGCTGATC ((((((....)))))), in series [1], the folding enthalpy was -38.3 kcal/mol. The Tm in series [2] is 49.7 °C.
Regarding GGAGAGGGAAACCTCTCC (((((((....))))))), the folding enthalpy in series [1] was -46.6 kcal/mol. Moreover, in series [2], the Tm was determined as 63.3 °C.
As for GGAAACGAAAGTTGATCC ((((((....)))..))), the folding enthalpy in series [1] is -14.5 kcal/mol. Further, the Tm in series [2] came out at 29.3 °C.
As for GAATGAGGAAACCCATTC (((((.(....).))))), the folding enthalpy in series [1] was -20.9 kcal/mol. The Tm in series [2] turned out to be 36.1 °C.
For GTCACACGAAAGTGGGAC (((.(((....))).))) the same measures were -31.9 kcal/mol and 69.1 °C.
As to GCCTCTCGAAAGAGTGGC (((.(((....))).))), in series [1], the folding enthalpy is -41.8 kcal/mol. For the same sequence, in series [2], the Tm is 57.4 °C.
In the case of GAGTCCGGAAACAGACTC (((((.(....).))))), in series [1], the folding enthalpy was -31.1 kcal/mol. Also, the Tm in series [2] stood at 41.6 °C.
In the case of GACACACGAAAGTGGGTC (((.(((....))).))), in series [1], the folding enthalpy is -37.8 kcal/mol. Moreover, the Tm in series [2] was 67.6 °C.
On to GCCATGCGAAAGCAATGC ((..(((....)))..)), for which, in series [1], the folding enthalpy was -12.6 kcal/mol. Further, in series [2], the Tm came out at 41.3 °C.
The matching figures for GATCCTGCCAAGGATC ((((((....)))))): -38.6 kcal/mol and 65.6 °C.
Turning to GGTCGAGAAATCGACC ((((((....)))))), in series [1], the folding enthalpy is -40 kcal/mol. In series [2], the Tm was 66.2 °C.
The matching figures for GTCTGCGAAAGCAGGAC ((((((....))).))): -11.4 kcal/mol and 57.8 °C.
For GCCACGCGAAAGCGCAGC ((..(((....)))..)) the same measures were -10.6 kcal/mol and 43.6 °C.
For GAACGCGCGAAAGCGTTC (((..(((....)))))), the folding enthalpy in series [1] was -24.7 kcal/mol. Besides, the Tm in series [2] was found to be 57.8 °C.
For ACAATGAAAATTGT (((((....))))) the same measures were -11.1 kcal/mol and 34.8 °C.
Take GCCGCGCGAAAGCGAAGC ((..(((....)))..)): the folding enthalpy in series [1] was -12.9 kcal/mol. In addition, the Tm in series [2] amounted to 46 °C.
For the sequence GATCGGCCATCCGATC ((((((....)))))), the folding enthalpy in series [1] is -40.4 kcal/mol. Besides, the Tm in series [2] turned out to be 55.5 °C.
Take GATCTATCATAGATC ((((((...)))))): the folding enthalpy in series [1] is -28 kcal/mol. For the same sequence, in series [2], the Tm is 40.1 °C.
For GATTGCGGAAACGTAGTC ((.(.((....)).).)), the folding enthalpy in series [1] is -11.4 kcal/mol. The Tm in series [2] amounted to 29.8 °C.
The matching figures for GGAGACGGAAACATCTCC (((((.(....).))))): -31.8 kcal/mol and 39.5 °C.
On to GAGGCAGAAATGCCTC ((((((....)))))), for which, in series [1], the folding enthalpy was -37.8 kcal/mol. Also, in series [2], the Tm came out at 60.7 °C.
As to GTCAAGCGAAAGCTGAC (((.(((....)))))), the folding enthalpy in series [1] was -25.6 kcal/mol. In addition, the Tm in series [2] is 58.6 °C.
Take GATCACTGGGGTGATC ((((((....)))))): the folding enthalpy in series [1] was -47.5 kcal/mol. Also, the Tm in series [2] was found to be 58.3 °C.
The matching figures for GAGTGCGAAAGCATACTC ((((((....)))..))): -17.5 kcal/mol and 43.1 °C.
For GACTACGAAAGTATTGTC ((((((....)))..))) the same measures were -15.2 kcal/mol and 29.6 °C.
Consider GATATTGGAAACGATATC (((((.(....).))))), for which the folding enthalpy in series [1] was -33 kcal/mol. For the same sequence, in series [2], the Tm stood at 36.2 °C.
With GACACCGAAAGGTTTGTC ((((((....)))..))), in series [1], the folding enthalpy is -15.1 kcal/mol. For the same sequence, the Tm in series [2] amounted to 38.3 °C.
For GACTTCCCGAAAGGGGTC (((..(((....)))))) the same measures were -10.5 kcal/mol and 34 °C.
In the case of GCGATTGGAAACAATCGC (((((((....))))))), the folding enthalpy in series [1] was -39.5 kcal/mol. Moreover, the Tm in series [2] worked out at 69 °C.
Take CGCATGAAAATGCG (((((....))))): the folding enthalpy in series [1] was -24.9 kcal/mol. Further, the Tm in series [2] turned out to be 67.6 °C.
The matching figures for GGCTCCGAAAGGACGCC ((((((....))).))): -29.1 kcal/mol and 59.9 °C.
For GCCAGGGAAACCTGGC ((((((....)))))), the folding enthalpy in series [1] is -37.4 kcal/mol. The Tm in series [2] turned out to be 69.2 °C.
For GATCAGCATACTGATC ((((((....)))))) the same measures were -38.5 kcal/mol and 51.4 °C.
The matching figures for GTTTCGGGAAACTGGAAC (((.(.(....).).))): -13.5 kcal/mol and 39.8 °C.
The matching figures for GCAGAACGAAAGTTTGC (((.(((....)))))): -25.9 kcal/mol and 44.7 °C.
With TCGTGGAAACACGA (((((....))))), the folding enthalpy in series [1] was -18.3 kcal/mol. For the same sequence, the Tm in series [2] turned out to be 53.7 °C.
For GAGAGCGAAAGCTTCCTC ((((((....)))..))) the same measures were -10.7 kcal/mol and 27.3 °C.
The matching figures for GCTCCGCGAAAGCAGCGC ((.(.((....)).).)): -17.1 kcal/mol and 43.7 °C.
The matching figures for GCGTGCGCACGC ((((....)))): -45.7 kcal/mol and 62.2 °C.
On to GTGACCGAAAGGTATCAC ((((((....)))..))), for which the folding enthalpy in series [1] was -14.8 kcal/mol. For the same sequence, in series [2], the Tm came to 39.7 °C.
On to GTATTCGGAAACGAACAC ((.((((....)))).)), for which, in series [1], the folding enthalpy is -25.9 kcal/mol. Moreover, the Tm in series [2] came out at 34.3 °C.
Turning to GATCTCATGGGAGATC ((((((....)))))), the folding enthalpy in series [1] is -37 kcal/mol. Besides, in series [2], the Tm stood at 54 °C.
In the case of GAATCCGGAAACGGATCC (.(((((....))))).), the folding enthalpy in series [1] was -14.2 kcal/mol. Further, in series [2], the Tm came out at 40.6 °C.
For TCATGGAAACATGA (((((....))))) the same measures were -24.5 kcal/mol and 39.8 °C.
With GCGTAGCGAAAGCTAAGC ((.((((....)))).)), the folding enthalpy in series [1] is -16.1 kcal/mol. The Tm in series [2] is 58.5 °C.
On to GTGTTGGGAAACCAGTAC ((..(((....)))..)), for which the folding enthalpy in series [1] was -11 kcal/mol. The Tm in series [2] stood at 25 °C.
The matching figures for CCTAAGAAATTAGG (((((....))))): -8.08 kcal/mol and 28.1 °C.
For GCTTGTCGAAAGACTAGC (((.(((....))).))) the same measures were -34 kcal/mol and 53.9 °C.
As for GATTTCGGAAACGAAGTC ((.((((....)))).)), the folding enthalpy in series [1] was -23.8 kcal/mol. In series [2], the Tm stood at 39.3 °C.
For GATCTTACGCAAGATC ((((((....)))))) the same measures were -31.1 kcal/mol and 42.9 °C.

These data come from the array DNA melting data of Ke et al. (doi:10.1101/2024.01.08.574731).
